In ChEMBL document CHEMBL4414567, “α-Pyrone and Sterol Constituents of Penicillium aurantiacobrunneum, a Fungal Associate of the Lichen Niebla homalea” (J Nat Prod, 2019) one finds IC50 data, which are given here for four compounds.

Holding throughout (type): functional, cell-based
The subject of one experiment is A2780. As to the kind of experiment: Antiproliferative activity against human A2780 cells measured after 72 hrs by sulforhodamine B assay. The note with it: A2780, 72 h. Summed up:
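A2780 cells grown in RPMI-1640 with L-glutamine, 10% FBS and 1% antibiotic-antimycotic, 37 °C, 5% CO2, subcultured at 80–90% confluence; seeded at 25000 cells per mL in 96-well plates; compound exposure 72 h at 37 °C; sulforhodamine B read-out; three independent experiments, each in triplicate.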
On the technique in general: Sulforhodamine B stains cellular protein and so reports cell mass.

Another experiment has as its system DU-145. As to the kind of experiment: Antiproliferative activity against human DU145 cells measured after 72 hrs by sulforhodamine B assay. The note with it: DU-145, 72 h. In short, it runs like this: (§1)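 SRB antiproliferation assay: cells seeded at 100,000 cells per mL in 96-well plates, incubated with compound 72 h at 37 °C in 95% air/5% CO2; sulforhodamine B staining read-out; three independent experiments, each in triplicate.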

Another experiment relates to MCF7. As to the kind of experiment: Antiproliferative activity against human MCF7 cells measured after 72 hrs by sulforhodamine B assay. The following applies: MCF7, 72 h. In short, it runs like this: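 SRB assay. MCF-7 cells grown in RPMI-1640 with L-glutamine, 10% FBS and 1% antibiotic-antimycotic, at 37 °C in 95% air/5% CO2, and subcultured at 80–90% confluence. Seeded at 6000 cells per mL in 96-well plates, exposed for 72 h at 37 °C, then read by sulforhodamine B staining. Three independent experiments, each in triplicate.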

The next experiment relates to HT-29. As to the kind of experiment: Antiproliferative activity against human HT-29 cells measured after 72 hrs by sulforhodamine B assay. The note with it: HT-29, 72 h. Summed up:
as §1

The next experiment has as its system HeLa. Briefly: Antiproliferative activity against human HeLa cells measured after 72 hrs by sulforhodamine B assay. In short, it runs like this:
as §1

For orientation: IC50 means the midpoint of a concentration-inhibition curve. Consider `CC(=O)O[C@H]1C(=O)[C@@]2(C)[C@H]([C@H](OC(=O)c3ccccc3)[C@]3(O)C[C@H](OC(=O)[C@H](O)[C@@H](NC(=O)c4ccccc4)c4ccccc4)C(C)=C1C3(C)C)[C@]1(OC(C)=O)CO[C@@H]1C[C@@H]2O` [PACLITAXEL], for which the figures for the IC50 in the experiment on A2780 and in the experiment on DU-145 were 0.018 µM and 0.001 µM, respectively.
As for `COc1cc(=O)oc(/C=C/C=C/C=C/C(C)=C/[C@]2(C)O[C@H](C)[C@](C)(O)[C@@H]2O)c1C`, the concentration for half-maximal inhibition (IC50) with MCF7 is 4.2 to 6 µM; in the experiment with A2780, 5.7 to 8.2 µM; in the experiment with HT-29, greater than 10 µM; with HeLa, greater than 10 µM; in the experiment with DU-145, greater than 10 µM.
As for `C=C(CC[C@]1(C)O[C@@H]2O[C@@]34[C@H](O)C[C@H]5C[C@@H](O)CC[C@]5(C)[C@H]3CC[C@]23[C@H]4[C@H](O)C[C@@H]31)C(C)C`, the IC50 is greater than 10 µM in the experiment with MCF7; greater than 10 µM in the experiment on A2780; 9.8 µM with HT-29; greater than 10 µM in the experiment with HeLa; greater than 10 µM in the experiment on DU-145.
As for `C=C(CC[C@@]1(C)O[C@H]2O[C@H]3C[C@H]1[C@]21CC[C@@H]2[C@@]4(C)CC[C@H](O)C[C@@H]4C[C@H](O)[C@@]2(O)[C@H]31)C(C)C`, the IC50 in the experiment on MCF7, in the experiment with A2780, in the experiment on HT-29, with HeLa and in the experiment with DU-145 was greater than 10 µM each time.
